# Source: ChEMBL document CHEMBL1122844, “Novel nonnarcotic analgesics with an improved therapeutic ratio. Structure-activity relationships of 8-(methylthio)- and 8-(acylthio)-1,2,3,4,5,6-hexahydro-2,6-methano-3-benzazocines” (J Med Chem, 1985)
# Tests used:
# [1] = tested on: Mus musculus; assay: Percent analgesic activity in mice after peroral administration at dose 10 mg/kg; type: functional; settings: route oral
# Method in brief: (§1)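 Acetic acid writhing test in mice, 10 per group. Drug given sc or po; sc dosing simultaneous with ip 0.7% AcOH. Starting 15 min after AcOH, writhing observed for 5 min at 15-min intervals, four times in all. A mouse writhing more than once within 5 min counted as having no analgesic effect.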
# [2] = tested on: Mus musculus; assay: Percent analgesic activity in mice after subcutaneous administration; 20-30%; type: functional; method in brief: as §1
# [3] = tested on: Mus musculus; assay: Effective dose required to produce analgesic action in mice after peroral administration; type: functional; settings: po; method in brief: as §1
# [4] = target: Opioid receptor (Rattus norvegicus, UniProt P33533+P34975+P33535); assay: Inhibitory activity against opiate receptor in rat using [3H]naloxone as radioligand
# [5] = Ratio of ED50 with/without Naloxone (0.2 mg/kg) after simultaneous injection of drug; type: organism-based
# Method in brief: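 Mouse acetic acid writhing test (ip 0.7% AcOH, 10 mice/group, four 5-min observations at 15-min intervals; more than one writhe in 5 min = no analgesia). ED50 determined with drug alone and with naloxone 0.2 mg/kg injected simultaneously with the drug; value is ratio of ED50 with/without naloxone.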
# [6] = tested on: Mus musculus; assay: Percent analgesic activity in mice after subcutaneous administration at dose 10 mg/kg; type: functional; method in brief: as §1
# [7] = tested on: Mus musculus; assay: Percent analgesic activity in mice after peroral administration at dose 20 mg/kg; type: functional; settings: route oral; method in brief: as §1
SMILES,ED50 [3] [mg/kg],other results
CC(C)=CCN1CC[C@@]2(C)c3cc(SC(=O)C(C)(C)C)ccc3CC1[C@@H]2C,,Analgesic activity [1]: 50%
C[C@H]1[C@@H]2Cc3ccc(O)cc3[C@]1(C)CCN2C [METAZOCINE],,Analgesic activity [2]: 20%
CC(C)=CCN1CC[C@@]2(C)c3cc(SC(=O)c4ccc(Cl)cc4)ccc3CC1[C@@H]2C,6,
C[C@H]1C2Cc3ccc(OC(=O)c4ccccc4)cc3[C@]1(C)CCN2C,1.7,IC50 [4]: 107 nM; Ratio [5]: 6.4
CC(=O)Sc1ccc2c(c1)[C@]1(C)CCN(C)C(C2)[C@@H]1C,4.5,
C[C@H]1C2Cc3ccc(SC(=O)C(C)(C)C)cc3[C@]1(C)CCN2CCc1ccccc1,5.2,
C[C@H]1C2Cc3ccc(O)cc3[C@]1(C)CCN2C,0.46,
CCC(=O)Sc1ccc2c(c1)[C@]1(C)CCN(CCc3ccccc3)C(C2)[C@@H]1C,7,
C[C@H]1C2Cc3ccc(SC(=O)c4ccccc4)cc3[C@]1(C)CCN2CCc1ccccc1,1.7,
CN1CC[C@]23c4c5ccc(O)c4O[C@H]2[C@@H](O)C=C[C@H]3[C@H]1C5 [MORPHINE],0.52,
C[C@H]1[C@H]2Cc3ccc(O)cc3[C@@]1(C)CCN2C,0.27,
CC(C)=CCN1CC[C@]2(C)c3cc(O)ccc3C[C@H]1[C@H]2C [(+)-PENTAZOCINE],1.6,Analgesic activity [6]: 20%
COc1ccc(C(=O)Sc2ccc3c(c2)[C@]2(C)CCN(CCc4ccccc4)C(C3)[C@@H]2C)cc1,5.3,
CC(C)=CCN1CC[C@@]2(C)c3cc(SC(=O)c4ccccc4)ccc3C[C@@H]1[C@@H]2C,0.74,
C[C@H]1C2Cc3ccc(SC(=O)c4ccc(Cl)cc4)cc3[C@]1(C)CCN2CCc1ccccc1,,Analgesic activity [7]: 40%
CC(C)=CCN1CC[C@@]2(C)c3cc(O)ccc3C[C@@H]1[C@@H]2C,0.36,

SMILES,ED50 [3] [mg/kg],other results
C[C@H]1C2Cc3ccc(SC(=O)C(C)(C)C)cc3[C@]1(C)CCN2C,6.4,
C[C@H]1C2Cc3ccc(SC(=O)c4ccccc4)cc3[C@]1(C)CCN2Cc1ccccc1,,Analgesic activity [7]: 30%
C[C@H]1C2Cc3ccc(O)cc3[C@]1(C)CCN2CCc1cccs1,0.071,
C[C@H]1C2Cc3ccc(O)cc3[C@@]1(C)CCN2CCc1ccccc1,0.135,
CC(C)=CCN1CC[C@@]2(C)c3cc(SC(=O)c4ccccc4)ccc3CC1[C@@H]2C,4,
C[C@H]1C2Cc3ccc(SC(=O)c4ccc(Cl)cc4)cc3[C@]1(C)CCN2C,2.8,
CCOC(=O)Sc1ccc2c(c1)[C@]1(C)CCN(CCc3ccccc3)C(C2)[C@@H]1C,18.5,
C[C@H]1[C@H]2Cc3ccc(SC(=O)c4ccccc4)cc3[C@]1(C)CCN2C,1,
COc1ccc(C(=O)Sc2ccc3c(c2)[C@]2(C)CCN(C)C(C3)[C@@H]2C)cc1,4.8,
COc1ccc(C(=O)Sc2ccc3c(c2)[C@]2(C)CCN(CC=C(C)C)C(C3)[C@@H]2C)cc1,5.3,
C[C@H]1C2Cc3ccc(SC(=O)c4ccccc4)cc3[C@]1(C)CCN2CCc1cccs1,,Analgesic activity [7]: 40%
C[C@H]1C2Cc3ccc(SC(=O)c4ccccc4)cc3[C@]1(C)CCN2C,1.05,IC50 [4]: 1530 nM; Ratio [5]: 1.7
CC(C)=CCN1CC[C@@]2(C)c3cc(SC(=O)c4ccccc4)ccc3C[C@H]1[C@@H]2C,,Analgesic activity [6]: 20%
CC(C)=CCN1CC[C@@]2(C)c3cc(OC(=O)c4ccccc4)ccc3CC1[C@@H]2C,2.6,
C[C@H]1[C@@H]2Cc3ccc(SC(=O)c4ccccc4)cc3[C@]1(C)CCN2C,,Analgesic activity [6]: 30%
